According to ChEMBL document CHEMBL5678801, “A benzothiophene inhibitor of mitogen-activated protein kinase-activated protein kinase 2 inhibits tumor necrosis factor alpha production and has oral anti-inflammatory efficacy in acute and chronic models of inflammation” (J Pharmacol Exp Ther, 2010):

Key:
[1] = Volume of distribution at steady state in Sprague-Dawley rat measured upto 24 hrs by […] analysis; format: ADME; settings: in vivo, read-out: Vdss
Summary of the method: (§1)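 Male Sprague-Dawley rats (275-300 g), carotid-catheterized and acclimated overnight. Dosing was i.v. at 1 mpk (n=2) in 70% saline/20% PEG-400/10% ethanol, or oral at 3 mpk (n=3) as a suspension in 0.5% HPMC/Tween. Plasma drug was measured by LC-MS/MS. Cmax and Tmax were read from individual profiles. t½ came from the terminal log-linear slope and AUC by the linear trapezoidal rule. CL = dose/AUC0-∞, Vdss = CL×MRT, F = dose-normalized AUC po/iv.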

[2] = Plasma protein binding in rat; format: ADME, cell-free
Summary of the method: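 Binding to rat and human plasma was measured in vitro by ultracentrifugation.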

[3] = Antiinflammatory activity in human PBMC cells assessed as inhibition of LPS induced IL-8 production preincubated for 1 hr followed by LPS stimulation and measured after 16 hrs by MSD analysis; format: functional, cell-based
Summary of the method: (§2)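 Human PBMCs were pretreated with compound for 1 h (<1% DMSO final), then stimulated with LPS 100 ng/ml at 37°C. Cytokines in culture media were read by MSD 4-plex: TNFα at 4 h; IL-1β, IL-6 and IL-8 at 16 h. Data are means ±S.E.M. of two independent experiments in duplicate, three donors. IC50 by 4-parameter nonlinear regression.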

[4] = AUC (0 to infinity) in Sprague-Dawley rat at 3 mg/kg, po measured upto 24 hrs by […] analysis; format: ADME, organism-based; settings: in vivo; summary of the method: as §1
[5] = target: Serine/threonine-protein kinase pim-1 (Homo sapiens, UniProt P11309); experiment: Inhibition of Pim1 (unknown origin)
Serine/threonine-protein kinase pim-1, sequence (P11309 whole entry): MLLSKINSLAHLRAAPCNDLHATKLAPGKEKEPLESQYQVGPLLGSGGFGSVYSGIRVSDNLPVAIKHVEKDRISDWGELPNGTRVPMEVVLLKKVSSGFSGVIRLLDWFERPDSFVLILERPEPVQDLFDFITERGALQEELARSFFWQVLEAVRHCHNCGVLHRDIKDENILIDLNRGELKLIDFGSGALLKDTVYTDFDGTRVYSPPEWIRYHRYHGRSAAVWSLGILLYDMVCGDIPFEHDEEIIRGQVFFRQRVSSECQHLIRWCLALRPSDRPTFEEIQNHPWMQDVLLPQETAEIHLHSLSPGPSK
Summary of the method: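 Kinase panel: 200 kinases were first screened at 1 μM inhibitor for percent inhibition. Those above 50% inhibition were then titrated for IC50. MgATP was fixed at the Km(app) determined for each enzyme.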

[6] = Unbound plasma concentration in po dosed LPS-induced Lewis rat model at ED80 concentration measured after 5.5 hrs of initial dose by LC-MS/MS analysis; format: ADME, organism-based; settings: in vivo
Summary of the method: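 Male Lewis rats (225-250 g, 5 per group) were fasted 18 h, then dosed orally at 0.2-60 mg/kg as a suspension in 0.5% methylcellulose/0.025% Tween 20. LPS 1 mg/kg was given i.v. 4 h later. Blood was taken by cardiac puncture 90 min after LPS. Serum TNFα was read by ELISA and drug by LC-MS/MS, three independent experiments. 4-parameter fit. Unbound values were corrected with measured rat plasma protein binding.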

[7] = Cytotoxicity against human PBMC cells assessed as reduction in cell viability at upto 20 uM; format: toxicity, cell-based
[8] = target: MAP kinase-activated protein kinase 3 (Homo sapiens, UniProt Q16644); experiment: Inhibition of recombinant MK3 (unknown origin) expressed in Escherichia coli using KKKALSRQLSVAA as substrate incubated for 1 hr followed by substrate addition in presence of ATP
MAP kinase-activated protein kinase 3, sequence (Q16644 whole entry): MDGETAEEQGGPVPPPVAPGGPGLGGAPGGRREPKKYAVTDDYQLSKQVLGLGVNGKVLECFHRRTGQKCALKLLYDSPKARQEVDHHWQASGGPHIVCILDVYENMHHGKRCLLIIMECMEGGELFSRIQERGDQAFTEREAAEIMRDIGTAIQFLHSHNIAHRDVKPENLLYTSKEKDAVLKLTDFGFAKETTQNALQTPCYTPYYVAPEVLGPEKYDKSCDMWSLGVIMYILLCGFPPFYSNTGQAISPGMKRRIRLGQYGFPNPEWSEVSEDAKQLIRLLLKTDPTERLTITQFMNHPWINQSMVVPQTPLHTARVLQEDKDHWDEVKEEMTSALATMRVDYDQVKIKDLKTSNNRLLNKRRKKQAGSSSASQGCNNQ
Summary of the method: (§3)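 Recombinant kinase first activated with activated p38α (1:50 molar ratio) and 250 μM ATP for 1 hr at 30°C. Activity measured by 33P-labelled product peptide, separated by ion exchange. MgATP fixed at the Km(app) determined for each enzyme. IC50 values from duplicate experiments.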

[9] = Antiinflammatory activity in human Whole blood cell assessed as inhibition of LPS induced IL-8 production preincubated for 1 hr followed by LPS stimulation and measured after 16 hrs by MSD analysis; format: functional, cell-based
Summary of the method: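 Human whole blood was stimulated ex vivo with LPS 100 ng/ml. Plasma cytokines were read by MSD 4-plex: TNFα at 4 h; IL-1β, IL-6 and IL-8 at 16 h. Data are means ±S.E.M. of two independent experiments in duplicate, three donors. IC50 by 4-parameter nonlinear regression.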

[10] = Tmax in Sprague-Dawley rat measured upto 24 hrs by […] analysis; format: ADME; settings: in vivo; summary of the method: as §1
Rattus norvegicus [11] = organism: Rattus norvegicus; experiment: Inhibition of rat MK2 assessed as unbound fraction
Rattus norvegicus [12] = experiment: Antiarthritic activity in chronic SCW-induced arthritis Lewis rat model assessed as inhibition of chronic paw swelling administered twice daily via oral gavage for 10 to 21 days; format: organism-based; settings: time 10-21 day
Summary of the method: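 Female Lewis rats (125-140 g) received a single i.p. streptococcal cell wall injection. Animals showing the acute phase were pooled, 4-8 per group over three experiments. Dosing was oral gavage b.i.d., days 10-21, in methylcellulose-Tween-20 vehicle. Hind paw volume was read by displacement plethysmometer on day 21, as % inhibition of swelling. Plasma was sampled up to 11 h after the last dose, 3 rats per dose. ED values came from fitted curves.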

[13] = Inhibition of IL-6 production in LPS induced human PBMC cells preincubated with compound for 1 hr followed by LPS induction and measured after 16 hrs by MSD analysis; format: functional, cell-based; summary of the method: as §2
[14] = Inhibition of CaMK II (unknown origin); design: species or system Homo sapiens
[15] = target: MAP kinase-interacting serine/threonine-protein kinase 1 (Homo sapiens, UniProt Q9BUB5); experiment: Inhibition of recombinant MNK1 (unknown origin) expressed in Escherichia coli using KKKALSRQLSVAA as substrate incubated for 1 hr followed by substrate addition in presence of ATP
MAP kinase-interacting serine/threonine-protein kinase 1, sequence (Q9BUB5 whole entry): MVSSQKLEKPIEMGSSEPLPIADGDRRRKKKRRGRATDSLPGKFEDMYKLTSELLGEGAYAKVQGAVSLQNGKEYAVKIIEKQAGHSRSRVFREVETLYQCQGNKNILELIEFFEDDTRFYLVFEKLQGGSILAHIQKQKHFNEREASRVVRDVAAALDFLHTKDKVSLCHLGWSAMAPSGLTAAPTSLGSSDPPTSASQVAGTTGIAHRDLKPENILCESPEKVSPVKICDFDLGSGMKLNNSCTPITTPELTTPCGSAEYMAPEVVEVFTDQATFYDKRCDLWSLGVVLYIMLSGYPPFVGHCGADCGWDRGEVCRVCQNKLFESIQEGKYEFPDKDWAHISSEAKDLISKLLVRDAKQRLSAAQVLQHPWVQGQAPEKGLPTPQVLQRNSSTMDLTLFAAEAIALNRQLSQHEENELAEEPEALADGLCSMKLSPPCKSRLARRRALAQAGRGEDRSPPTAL
Summary of the method: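 Recombinant MAPKAP kinase was first activated with activated p38α (1:50 molar ratio) and 250 μM ATP for 1 hr at 30°C. Activity was then assayed at Km(app) MgATP by ion-exchange separation of 33P-labeled product peptide. IC50 was taken from duplicate experiments.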

[16] = target: T1, MAP kinase-activated protein kinase 5 (Homo sapiens, UniProt Q8IW41); experiment: Inhibition of recombinant PRAK (unknown origin) expressed in Escherichia coli using KKKALSRQLSVAA as substrate incubated for 1 hr followed by substrate addition in presence of ATP; summary of the method: as §3
T1 sequence (Q8IW41 whole entry): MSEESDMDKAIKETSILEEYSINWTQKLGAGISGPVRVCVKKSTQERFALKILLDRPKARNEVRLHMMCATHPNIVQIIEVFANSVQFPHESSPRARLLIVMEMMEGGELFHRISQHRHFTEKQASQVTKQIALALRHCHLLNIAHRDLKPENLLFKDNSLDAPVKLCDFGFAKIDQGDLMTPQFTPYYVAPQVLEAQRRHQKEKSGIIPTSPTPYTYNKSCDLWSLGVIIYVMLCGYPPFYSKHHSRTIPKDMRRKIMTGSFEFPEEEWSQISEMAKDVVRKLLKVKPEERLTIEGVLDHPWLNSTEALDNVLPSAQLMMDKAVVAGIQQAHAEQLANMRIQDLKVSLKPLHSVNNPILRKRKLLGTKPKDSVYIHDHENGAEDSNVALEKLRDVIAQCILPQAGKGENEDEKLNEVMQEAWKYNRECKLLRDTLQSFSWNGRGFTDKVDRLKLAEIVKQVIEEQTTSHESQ

- Vd [1]: 1.5 L/kg
- PPB [2]: 92.1%
- IC50 [3]: 2590 nM
- AUC(0-inf) [4]: 1.8 µM·h
- IC50 [5]: 88 nM
- Cp(f) [6]: 340 nM
- IC50 [8]: 53 nM
- IC50 [9]: > 20000 nM
- Tmax [10]: 10.2 min
- fEC50 (Rattus norvegicus [11]): 110 nM
- ED80 (Rattus norvegicus [12]; rat, in vivo, po): 50 mg/kg
- IC50 [13]: 1260 nM
- IC50 [14]: 70 nM
- IC50 [15]: 3000 nM
- IC50 [16]: 5 nM
SMILES: Cc1ccc(-c2ccc3c(ccc4sc5c(c43)NC[C@@H](C)NC5=O)n2)cn1
- Activity [7]: Non-Toxic
- ED50 (Rattus norvegicus [12]; Rattus norvegicus, Lewis): 20 mg/kg
